The text below walks through data of ChEMBL document CHEMBL1938337, “Discovery of novel, potent, and selective inhibitors of 3-phosphoinositide-dependent kinase (PDK1)” (J Med Chem, 2011).

One may read the Ki as the dissociation constant of the complex between target and ligand, obtained from inhibition or displacement. Lower therefore signals a stronger hold on the target. The term inhibition denotes the drop in the measured response relative to a control, in per cent.

Experiment [1] has as its target Phosphatidylinositol 4,5-bisphosphate 3-kinase catalytic subunit alpha isoform (Mus musculus, UniProt P42337). Put plainly: Inhibition of mouse PI3Kalpha after 30 mins by fluorescence polarization assay. In outline: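 Mouse PI3Kα 0.5 nM with 30 μM PIP₂, 5 mM MgCl₂, 200 μM ATP, 30 min at room temperature (~22 °C); stopped with 10 mM EDTA. Then 3 min with detector mix of 480 nM GST-Grp1 PH domain and 12 nM TAMRA-PIP₃. Fluorescence polarization read in 50 mM Hepes pH 7.4, 150 mM NaCl, 5 mM DTT, 0.05% CHAPS. Duplicate points, nonlinear regression fit.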

The target of experiment [2] is Mitogen-activated protein kinase kinase kinase kinase 4 (Homo sapiens) (UniProt O95819). Put plainly: Inhibition of MAP4K4 at 1 uM.
Mitogen-activated protein kinase kinase kinase kinase 4 (Homo sapiens), sequence (O95819 2-1239 limits assumed): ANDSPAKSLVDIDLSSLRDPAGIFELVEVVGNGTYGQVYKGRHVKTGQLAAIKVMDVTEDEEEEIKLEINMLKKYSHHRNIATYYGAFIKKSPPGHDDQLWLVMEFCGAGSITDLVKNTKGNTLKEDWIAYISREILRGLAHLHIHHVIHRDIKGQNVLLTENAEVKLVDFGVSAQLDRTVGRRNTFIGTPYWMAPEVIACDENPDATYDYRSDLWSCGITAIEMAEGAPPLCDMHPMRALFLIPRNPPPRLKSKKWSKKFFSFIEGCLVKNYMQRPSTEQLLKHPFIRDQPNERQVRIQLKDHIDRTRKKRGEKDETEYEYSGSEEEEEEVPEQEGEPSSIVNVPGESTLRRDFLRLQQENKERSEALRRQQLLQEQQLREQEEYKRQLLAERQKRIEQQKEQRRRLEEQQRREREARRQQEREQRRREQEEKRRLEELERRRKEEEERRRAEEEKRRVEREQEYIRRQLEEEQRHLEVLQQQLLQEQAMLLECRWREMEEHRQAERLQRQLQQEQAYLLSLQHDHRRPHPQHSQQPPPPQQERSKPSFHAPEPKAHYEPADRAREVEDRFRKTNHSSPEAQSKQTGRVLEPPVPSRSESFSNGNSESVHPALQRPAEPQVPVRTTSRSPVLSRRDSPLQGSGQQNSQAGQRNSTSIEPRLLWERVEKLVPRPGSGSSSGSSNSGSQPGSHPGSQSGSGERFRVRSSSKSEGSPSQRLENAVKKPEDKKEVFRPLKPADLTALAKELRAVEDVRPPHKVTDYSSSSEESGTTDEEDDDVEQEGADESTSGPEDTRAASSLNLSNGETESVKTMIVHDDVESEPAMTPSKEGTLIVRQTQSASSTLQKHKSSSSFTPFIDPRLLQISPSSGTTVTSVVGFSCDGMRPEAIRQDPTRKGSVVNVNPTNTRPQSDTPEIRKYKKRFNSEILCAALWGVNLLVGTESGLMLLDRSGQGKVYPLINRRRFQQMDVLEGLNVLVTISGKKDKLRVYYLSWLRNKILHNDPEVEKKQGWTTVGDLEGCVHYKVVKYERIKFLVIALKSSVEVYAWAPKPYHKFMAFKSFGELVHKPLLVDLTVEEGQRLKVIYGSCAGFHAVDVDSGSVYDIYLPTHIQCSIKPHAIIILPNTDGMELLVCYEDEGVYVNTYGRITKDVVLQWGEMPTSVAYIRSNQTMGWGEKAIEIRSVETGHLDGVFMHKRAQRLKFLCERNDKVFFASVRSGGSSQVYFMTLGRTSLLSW
Experiment [3] deals with Serine/threonine-protein kinase pim-2 (Homo sapiens) (UniProt Q9P1W9). In words: Inhibition of PIM2 at 1 uM.
Serine/threonine-protein kinase pim-2 (Homo sapiens), sequence (Q9P1W9 whole entry, looked up): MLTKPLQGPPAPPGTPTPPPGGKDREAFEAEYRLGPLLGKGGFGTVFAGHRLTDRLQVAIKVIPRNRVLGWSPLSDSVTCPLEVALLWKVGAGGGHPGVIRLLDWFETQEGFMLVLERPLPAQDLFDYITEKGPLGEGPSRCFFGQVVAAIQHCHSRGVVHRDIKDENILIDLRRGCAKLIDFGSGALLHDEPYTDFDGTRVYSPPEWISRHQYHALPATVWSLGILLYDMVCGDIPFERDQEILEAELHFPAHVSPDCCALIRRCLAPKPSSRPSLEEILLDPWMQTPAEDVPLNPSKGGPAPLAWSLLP
Experiment [4] has as its target T1, Serine/threonine-protein kinase TAO2 (Homo sapiens) (UniProt Q9UL54).
T1 sequence (whole entry): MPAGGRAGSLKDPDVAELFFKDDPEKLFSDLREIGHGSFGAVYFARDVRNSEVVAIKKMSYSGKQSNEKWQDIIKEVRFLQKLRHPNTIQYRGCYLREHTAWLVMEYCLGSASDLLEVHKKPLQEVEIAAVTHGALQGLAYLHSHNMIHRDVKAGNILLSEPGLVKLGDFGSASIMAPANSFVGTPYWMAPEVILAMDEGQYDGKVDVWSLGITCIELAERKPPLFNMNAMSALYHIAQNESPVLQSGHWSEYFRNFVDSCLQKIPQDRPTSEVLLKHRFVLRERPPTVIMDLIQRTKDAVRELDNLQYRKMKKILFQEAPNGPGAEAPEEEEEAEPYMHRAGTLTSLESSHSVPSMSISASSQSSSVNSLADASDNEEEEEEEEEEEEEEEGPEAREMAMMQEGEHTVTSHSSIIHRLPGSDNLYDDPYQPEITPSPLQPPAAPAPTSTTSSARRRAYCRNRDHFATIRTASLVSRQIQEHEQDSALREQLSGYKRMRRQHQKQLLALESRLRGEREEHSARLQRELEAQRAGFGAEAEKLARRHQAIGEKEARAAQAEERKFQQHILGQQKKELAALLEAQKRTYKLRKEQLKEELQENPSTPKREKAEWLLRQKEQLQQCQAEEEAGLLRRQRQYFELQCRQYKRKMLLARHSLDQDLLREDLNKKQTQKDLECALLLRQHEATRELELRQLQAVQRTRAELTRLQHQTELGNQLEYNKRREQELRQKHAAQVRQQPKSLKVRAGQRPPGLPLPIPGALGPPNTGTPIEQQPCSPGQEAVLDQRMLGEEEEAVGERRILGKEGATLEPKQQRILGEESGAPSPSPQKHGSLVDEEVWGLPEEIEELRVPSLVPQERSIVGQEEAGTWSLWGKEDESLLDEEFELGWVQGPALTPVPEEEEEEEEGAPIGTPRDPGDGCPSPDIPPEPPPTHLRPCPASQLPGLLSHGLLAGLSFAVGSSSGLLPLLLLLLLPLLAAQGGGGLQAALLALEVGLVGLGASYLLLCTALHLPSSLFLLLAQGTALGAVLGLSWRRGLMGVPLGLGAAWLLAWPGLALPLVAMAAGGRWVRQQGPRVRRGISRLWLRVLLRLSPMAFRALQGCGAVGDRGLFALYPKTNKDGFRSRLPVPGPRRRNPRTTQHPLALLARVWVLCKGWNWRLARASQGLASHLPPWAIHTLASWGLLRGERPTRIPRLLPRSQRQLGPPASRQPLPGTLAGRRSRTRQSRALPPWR
In words: Inhibition of TAOK2 at 1 uM.

Phosphatidylinositol 4,5-bisphosphate 3-kinase catalytic subunit alpha isoform, sequence (P42337 whole entry, the tested form may be a part, canonical isoform): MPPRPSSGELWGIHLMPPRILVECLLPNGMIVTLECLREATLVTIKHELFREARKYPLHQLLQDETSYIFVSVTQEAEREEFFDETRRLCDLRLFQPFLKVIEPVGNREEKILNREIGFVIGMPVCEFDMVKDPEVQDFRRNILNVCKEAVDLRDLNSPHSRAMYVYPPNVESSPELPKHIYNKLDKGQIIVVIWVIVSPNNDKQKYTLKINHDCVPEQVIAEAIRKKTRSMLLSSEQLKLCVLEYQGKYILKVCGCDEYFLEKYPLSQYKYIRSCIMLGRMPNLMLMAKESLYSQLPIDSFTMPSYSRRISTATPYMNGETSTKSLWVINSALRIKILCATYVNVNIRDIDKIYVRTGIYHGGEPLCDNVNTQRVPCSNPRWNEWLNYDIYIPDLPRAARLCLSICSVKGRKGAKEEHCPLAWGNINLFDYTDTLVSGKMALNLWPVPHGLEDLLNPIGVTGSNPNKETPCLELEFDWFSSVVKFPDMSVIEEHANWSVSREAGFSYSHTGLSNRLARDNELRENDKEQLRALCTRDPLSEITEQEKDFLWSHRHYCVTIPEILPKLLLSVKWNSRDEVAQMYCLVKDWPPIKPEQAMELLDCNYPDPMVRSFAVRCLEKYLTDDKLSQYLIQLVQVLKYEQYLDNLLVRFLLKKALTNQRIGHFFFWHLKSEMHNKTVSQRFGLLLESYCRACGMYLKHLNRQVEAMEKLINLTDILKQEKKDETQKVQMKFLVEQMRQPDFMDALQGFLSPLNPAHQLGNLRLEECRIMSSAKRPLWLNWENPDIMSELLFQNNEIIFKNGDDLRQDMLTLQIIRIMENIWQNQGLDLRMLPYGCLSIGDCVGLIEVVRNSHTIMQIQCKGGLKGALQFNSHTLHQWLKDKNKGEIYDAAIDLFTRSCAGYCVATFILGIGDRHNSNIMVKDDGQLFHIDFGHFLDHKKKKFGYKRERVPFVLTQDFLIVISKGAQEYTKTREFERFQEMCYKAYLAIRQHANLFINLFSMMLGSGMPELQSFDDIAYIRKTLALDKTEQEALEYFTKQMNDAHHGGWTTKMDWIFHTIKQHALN

For `CC(=O)N1CC[C@@H](Nc2cncc(C(=O)c3cn(C(C)C)c4ncnc(N)c34)n2)[C@H]1c1ccccc1`, in experiment [1], the affinity corresponds to a Ki of 1900 nM. Further, the inhibition in experiment [2] was 23%; in experiment [3], -2%; in experiment [4], -5%.

For `CC(C)n1cc(C(=O)c2cncc(N[C@@H]3CCN(C=O)[C@@H]3c3ccc(F)cc3)n2)c2c(N)ncnc21`, in experiment [1], affinity was put at a Ki of 130 nM. In addition, the inhibition in experiment [2] was 57%; in experiment [3], 9%; in experiment [4], -1%.

In experiment [1], `CC(=O)N1CC[C@@H](Nc2cncc(C(=O)c3cn(C(C)C)c4ncnc(N)c34)n2)[C@H]1c1ccc(F)cc1` showed a Ki of 1300 nM. The inhibition in experiment [2] turned out to be 50%; in experiment [3], 7%; in experiment [4] it was 4%.
